Laboratory results reported in ChEMBL document CHEMBL1152538, “Synthesis and biological evaluation of asymmetric gramicidin S analogues containing modified D-phenylalanine residues” (Bioorg Med Chem, 2009).
Converted amounts (≈) assume the structure as drawn. *1 amine or outer side, *2 acyl side, *3 side chain or, on linkers, in order; H or OH if unused. Where a SMILES comes first, the peptide text is derived from it. [ ]: non-standard residue; d: D form. The star is where a group is joined. X2 = C[N+](C)(C)c1ccc(C[C@H](N[*:1])C(=O)[*:2])cc1; Phe(4-NH2) = Nc1ccc(C[C@H](N)C(=O)O)cc1; Orn = NCCC[C@H](N)C(=O)O; PhAc = O=C(Cc1ccccc1)*; Piv = CC(C)(C)C(=O)*

Experiments:
Escherichia coli = assay: Antibacterial activity against Escherichia coli ATCC 25922 after 24 to 96 hrs by well microplate assay; type: functional
Outline: (§1)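 Strains were kept at -70 °C, grown at 30 °C on sheep-blood Columbia agar, and suspended in saline to OD595 0.1, then diluted 10×. Inoculum was added at 2 µL per 100 µL Nutrient Broth with yeast extract (2 g/400 mL). Peptide stocks were 4 g/L in ethanol, diluted to 1000 mg/L in water, then twofold in broth (64–1 mg/L). Plates were held at 30 °C for 24–96 h. MIC was the lowest concentration inhibiting growth.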

Staphylococcus aureus [1] = assay: Antibacterial activity against Staphylococcus aureus 7388 after 24 to 96 hrs by well microplate assay; type: functional; outline: as §1
Pseudomonas aeruginosa [2] = assay: Antibacterial activity against Pseudomonas aeruginosa ATCC 19582 after 24 to 96 hrs by well microplate assay; type: functional; outline: as §1
Enterococcus faecalis = assay: Antibacterial activity against Enterococcus faecalis 1131 after 24 to 96 hrs by well microplate assay; type: functional; outline: as §1
Pseudomonas aeruginosa [3] = assay: Antibacterial activity against Pseudomonas aeruginosa AK1 after 24 to 96 hrs by well microplate assay; type: functional; outline: as §1
Streptococcus mitis [4] = assay: Antibacterial activity against Streptococcus mitis ATCC 33399 after 24 to 96 hrs by well microplate assay; type: functional; outline: as §1
Staphylococcus aureus [5] = assay: Antibacterial activity against Staphylococcus aureus 7323 after 24 to 96 hrs by well microplate assay; type: functional; outline: as §1
[6] = system: coagulase-negative Staphylococcus; assay: Antibacterial activity against coagulase-negative Staphylococcus CNS 7368 after 24 to 96 hrs by well microplate assay
[7] = Cytotoxicity against human erythrocytes assessed as hemolysis at 1.5 mM after 4 hrs by twofold dilution assay; type: cell-based; conditions: erythrocyte, 1500 µM
[8] = system: coagulase-negative Staphylococcus; assay: Antibacterial activity against coagulase-negative Staphylococcus CNS 5277 after 24 to 96 hrs by well microplate assay
[9] = Cytotoxicity against human erythrocytes assessed as hemolysis after 4 hrs by twofold dilution assay; type: cell-based; conditions: Erythrocyte
Outline: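 Heparinised blood was spun at 1000g and 10 °C, and erythrocytes were washed three times in 0.85% saline and diluted to 1/25 packed volume. Peptide stocks were 1.5 mM in 30% DMSO/0.5 mM saline, sonicated if suspended, and twofold serially diluted in saline in triplicate rows. 1% Triton-X served as the lysis reference. Cells were incubated at 37 °C for 4 h and centrifuged, and the supernatant was read at A405 for % hemolysis.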

[10] = system: coagulase-negative Staphylococcus; assay: Antibacterial activity against coagulase-negative Staphylococcus CNS 5115 after 24 to 96 hrs by well microplate assay
Streptococcus mitis [11] = assay: Antibacterial activity against Streptococcus mitis BMS after 24 to 96 hrs by well microplate assay; type: functional; outline: as §1
[12] = Cytotoxicity against human erythrocytes assessed as hemolysis at 25 uM after 4 hrs by twofold dilution assay; type: cell-based, Erythrocyte; conditions: read-out: Activity
[13] = Cytotoxicity against human erythrocytes assessed as hemolysis at 12 uM after 4 hrs by twofold dilution assay; type: cell-based, Erythrocyte; conditions: read-out: Activity
Outline: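 Freshly drawn heparinised blood was spun at 1000g and 10 °C. The erythrocytes were washed three times in 0.85% saline and diluted to 1/25 packed cell volume. Peptide stock was 1.5 mM in 30% DMSO/saline, sonicated if needed, and serially twofold diluted in saline across 10 wells, with 1% Triton-X as reference. Plates were held at 37 °C for 4 h, then centrifuged, and hemolysis percentage was read from supernatant A405.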

SMILES | MIC (Escherichia coli) [µg/mL] | MIC (Staphylococcus aureus [1]) [µg/mL] | MIC (Pseudomonas aeruginosa [2]) [µg/mL] | MIC (Enterococcus faecalis) [µg/mL] | MIC (Pseudomonas aeruginosa [3]) [µg/mL] | MIC (Streptococcus mitis [4]) [µg/mL] | MIC (Staphylococcus aureus [5]) [µg/mL] | MIC [6] [µg/mL] | Activity [7] | MIC [8] [µg/mL] | EC50 [9] [µM] | MIC [10] [µg/mL] | MIC (Streptococcus mitis [11]) [µg/mL] | hemolysis at 4 h, 25 µM [12] [%] | hemolysis at 4 h, 12 µM [13] [%]
CC(C)C[C@@H]1NC(=O)[C@H](CCCN)NC(=O)[C@H](C(C)C)NC(=O)[C@@H]2CCCN2C(=O)[C@H](Cc2ccccc2)NC(=O)[C@H](CC(C)C)NC(=O)[C@H](CCCN)NC(=O)[C@H](C(C)C)NC(=O)[C@@H]2CCCN2C(=O)[C@H](Cc2ccc(NC(=O)Cc3ccccc3)cc2)NC1=O (cyclo(FPV[Orn]L[Phe(4-NH2)](PhAc)PV[Orn]L)) | 32 (≈ 25.1 µM) | 16 (≈ 12.6 µM) | > 64 | 32 (≈ 25.1 µM) | > 64 | 16 (≈ 12.6 µM) | 8 (≈ 6.28 µM) | 8 (≈ 6.28 µM) | Non-toxic | 8 (≈ 6.28 µM) | 9.35 | 8 (≈ 6.28 µM) | 8 (≈ 6.28 µM) | – | –
CC(C)C[C@@H]1NC(=O)[C@H](CCCN)NC(=O)[C@H](C(C)C)NC(=O)[C@@H]2CCCN2C(=O)[C@H](Cc2ccccc2)NC(=O)[C@H](CC(C)C)NC(=O)[C@H](CCCN)NC(=O)[C@H](C(C)C)NC(=O)[C@@H]2CCCN2C(=O)[C@H](Cc2ccc(NC(=O)C(C)(C)C)cc2)NC1=O (cyclo(FPV[Orn]L[Phe(4-NH2)](Piv)PV[Orn]L)) | 32 (≈ 25.8 µM) | 8 (≈ 6.45 µM) | 64 (≈ 51.6 µM) | 16 (≈ 12.9 µM) | 64 (≈ 51.6 µM) | 4 (≈ 3.22 µM) | 8 (≈ 6.45 µM) | 8 (≈ 6.45 µM) | – | 8 (≈ 6.45 µM) | – | 8 (≈ 6.45 µM) | 4 (≈ 3.22 µM) | 50 | –
CC(C)C[C@@H]1NC(=O)[C@H](CCCN)NC(=O)[C@H](C(C)C)NC(=O)[C@@H]2CCCN2C(=O)[C@H](Cc2ccccc2)NC(=O)[C@H](CC(C)C)NC(=O)[C@H](CCCN)NC(=O)[C@H](C(C)C)NC(=O)[C@@H]2CCCN2C(=O)[C@H](Cc2ccc([N+](C)(C)C)cc2)NC1=O.[I-] (cyclo(FPV[Orn]L[X2]PV[Orn]L)) | 64 | 32 | > 64 | > 64 | > 64 | 8 | 64 | 32 | Non-toxic | 16 | 134 | 16 | 8 | – | –
CC(C)C[C@@H]1NC(=O)[C@H](CCCN)NC(=O)[C@H](C(C)C)NC(=O)[C@@H]2CCCN2C(=O)[C@@H](Cc2ccccc2)NC(=O)[C@H](CC(C)C)NC(=O)[C@H](CCCN)NC(=O)[C@H](C(C)C)NC(=O)[C@@H]2CCCN2C(=O)[C@@H](Cc2ccccc2)NC1=O [GRAMICIDIN S] (cyclo(L[dF]PV[Orn]L[dF]PV[Orn])) | 32 (≈ 28 µM) | 8 (≈ 7.01 µM) | 8 (≈ 7.01 µM) | 16 (≈ 14 µM) | 64 (≈ 56.1 µM) | 4 (≈ 3.5 µM) | 8 (≈ 7.01 µM) | 8 (≈ 7.01 µM) | – | 16 (≈ 14 µM) | 11.7 | 16 (≈ 14 µM) | 8 (≈ 7.01 µM) | – | 50
